This passage reports inhibition, inhibition in vivo and Activity results from ChEMBL document CHEMBL3792351, “Synthesis and anti-inflammatory activity evaluation of a novel series of 6-phenoxy-[1,2,4]triazolo[3,4-a]phthalazine-3-carboxamide derivatives” (Bioorg Med Chem Lett, 2016).

Calls of active or inactive are those of the source. The rule behind the calls is not given here.

In data set [1] the test system is HeLa. The data set is described as follows: Inhibition of TNFalpha-induced NFkappaB (unknown origin) activation expressed in human HeLa cells at 100 uM pre-incubated for 8 hrs followed by stimulation with TNFalpha for 8 hrs by luciferase reporter assay. It counts as cell-based. The method in brief: (§1)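 HeLa cells transiently transfected 48 h with NF-κB-dependent luciferase reporter, pretreated 8 h with compounds (100 μM screen or indicated concentrations), then TNF-α (10 ng/ml) 8 h; luciferase activity read. Mean ± standard deviation, three independent experiments; compared with TNF-α-stimulated cells.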
Background: Reporter assays use an easily measured gene product as a stand-in for the process of interest.

In data set [2] the test system is Mus musculus. Nature of the data set: Antiinflammatory activity in Kunming mouse assessed as inhibition of xylene-induced ear edema at 50 mg/kg, po administered 1 hr before xylene challenge measured after 30 mins relative to vehicle treated control. It counts as functional. The method in brief:
(§2)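 Kunming mice (18-22 g), xylene ear edema; compound given orally at 1, 2, 3, 4, 5 or 6 h before xylene application. Inhibition (%) vs vehicle control group at the corresponding time; p<0.05 vs vehicle.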

Data set [3] deals with HeLa. Nature of the data set: Cytotoxicity against human HeLa cells assessed as cell viability at 100 uM after 24 hrs by MTT assay. Format: cell-based. The method in brief:
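HeLa cells treated with compounds at indicated concentrations for 24 h; viability by MTT. Mean ± standard deviation of three independent experiments.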
(Formazan colour is commonly taken as a measure of viable cells.)

In data set [4] the test system is Mus musculus. The data set is described as follows: Antiinflammatory activity in Kunming mouse assessed as inhibition of xylene-induced ear edema at 50 mg/kg, po administered 3 hrs before xylene challenge measured after 30 mins relative to vehicle treated control. It counts as functional. The method, boiled down:
as §2

Data set [5] has as its system Mus musculus. The data set is described as follows: Antiinflammatory activity in Kunming mouse assessed as inhibition of xylene-induced ear edema at 50 mg/kg, po administered 5 hrs before xylene challenge measured after 30 mins relative to vehicle treated control. Format: functional. The method, boiled down: as §2
For data set [6], the system named is HeLa. Nature of the data set: Inhibition of TNFalpha-induced NFkappaB (unknown origin) activation expressed in human HeLa cells pre-incubated for 8 hrs followed by stimulation with TNFalpha for 8 hrs by luciferase reporter assay. Format: cell-based. The method, boiled down:
as §1

In data set [7] the test system is Mus musculus. Nature of the data set: Antiinflammatory activity in Kunming mouse assessed as inhibition of xylene-induced ear edema at 50 mg/kg, ip administered 0.5 hrs before xylene challenge measured after 30 mins relative to vehicle treated control. Format: functional. The method, boiled down:
(§3)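 Xylene-induced ear edema, Kunming mice (18-22 g), 8 per group; drug-treated, indomethacin and normal control groups; single i.p. dose. Edema reported in mg (mean ± SEM), inhibition rate (%) vs DMSO vehicle group; p<0.05 vs vehicle.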

Data set [8] concerns Mus musculus. Nature of the data set: Antiinflammatory activity in Kunming mouse assessed as inhibition of xylene-induced ear edema at 50 mg/kg, po administered 6 hrs before xylene challenge measured after 30 mins relative to vehicle treated control. It counts as functional. The method, boiled down: as §2
The test system of data set [9] is Mus musculus. Nature of the data set: Antiinflammatory activity in Kunming mouse assessed as inhibition of xylene-induced ear edema at 50 mg/kg, po administered 4 hrs before xylene challenge measured after 30 mins relative to vehicle treated control. Format: functional. The method, boiled down: as §2
The test system of data set [10] is Mus musculus. The data set is described as follows: Antiinflammatory activity in Kunming mouse assessed as inhibition of xylene-induced ear edema at 50 mg/kg, po administered 2 hrs before xylene challenge measured after 30 mins relative to vehicle treated control. Format: functional. The method in brief: as §2
The test system of data set [11] is Mus musculus. Nature of the data set: Antiinflammatory activity in Kunming mouse assessed as inhibition of xylene-induced ear edema at 100 mg/kg, po administered 5 hrs before xylene challenge measured after 30 mins relative to vehicle treated control. Format: functional.
The test system of data set [12] is Mus musculus. The data set is described as follows: Antiinflammatory activity in Kunming mouse assessed as inhibition of xylene-induced ear edema at 100 mg/kg, po administered 4 hrs before xylene challenge measured after 30 mins relative to vehicle treated control. It counts as functional.
The subject of data set [13] is Mus musculus. The data set is described as follows: Antiinflammatory activity in Kunming mouse assessed as inhibition of xylene-induced ear edema at 100 mg/kg, po administered 3 hrs before xylene challenge measured after 30 mins relative to vehicle treated control. Format: functional.
Data set [14] deals with Mus musculus. Nature of the data set: Antiinflammatory activity in Kunming mouse assessed as inhibition of xylene-induced ear edema at 100 mg/kg, ip administered 0.5 hrs before xylene challenge measured after 30 mins relative to vehicle treated control. Format: functional. The method, boiled down: as §3
Data set [15] deals with Mus musculus. Nature of the data set: Antiinflammatory activity in Kunming mouse assessed as inhibition of xylene-induced ear edema at 100 mg/kg, po administered 1 hr before xylene challenge measured after 30 mins relative to vehicle treated control. It counts as functional.
For data set [16], the system named is Mus musculus. The data set is described as follows: Antiinflammatory activity in Kunming mouse assessed as inhibition of xylene-induced ear edema at 100 mg/kg, po administered 6 hrs before xylene challenge measured after 30 mins relative to vehicle treated control. Format: functional.
Data set [17] concerns Mus musculus. The data set is described as follows: Antiinflammatory activity in Kunming mouse assessed as inhibition of xylene-induced ear edema at 100 mg/kg, po administered 2 hrs before xylene challenge measured after 30 mins relative to vehicle treated control. It counts as functional.

Regarding `COc1ccc(Oc2nn3c(C(N)=O)nnc3c3ccccc23)cc1`, the inhibition entry in data set [1] is “Active”.

As for `Cc1ccccc1Oc1nn2c(C(N)=O)nnc2c2ccccc12`, the inhibition entry in data set [1] is “Active”.

As to `NC(=O)c1nnc2c3ccccc3c(Oc3ccc(Cl)cc3)nn12`, the inhibition result in data set [1] was “Active”.

As for `NC(=O)c1nnc2c3ccccc3c(Oc3ccc(Br)cc3)nn12`, the inhibition entry in data set [1] was “Active”.

`NC(=O)c1nnc2c3ccccc3c(Oc3ccccc3F)nn12`: the inhibition entry in [1] is “Active”.

For the compound `Cc1cccc(Oc2nn3c(C(N)=O)nnc3c3ccccc23)c1`, the inhibition in vivo at 50 mg/kg in data set [2] came to 5.63%; in [4], 22.7%; in [5], 22.4%; in data set [7] it was 58.2%; in [8], 8.19%; in [9] it was 38.9%. Besides, the inhibition in vivo at 50 mg/kg in data set [10] came to 8.92%. Further, the Activity entry in [3] is reported as “Non-toxic”. Further, in data set [1], the inhibition entry is “Active”. Also, in [6], the inhibition result was “Dose-dependent effect”.

Turning to `Cc1ccc(Oc2nn3c(C(N)=O)nnc3c3ccccc23)cc1`, the inhibition entry in data set [1] is “Active”.

`NC(=O)c1nnc2c3ccccc3c(Oc3cccc(Cl)c3)nn12`: the inhibition entry in [1] is “Active”.

For the compound `COc1ccc2c(c1)c(CC(=O)O)c(C)n2C(=O)c1ccc(Cl)cc1` [INDOMETHACIN], the inhibition in vivo at 100 mg/kg turned out to be 53.5% in data set [11]; 63.4% in data set [12]; 27.7% in [13]; 59.2% in [14]; 19.1% in data set [15]; 29.6% in data set [16]. Also, the inhibition in vivo at 100 mg/kg in [17] was found to be 22.5%.

Turning to `Cc1cccc2c3c(ccc12)C1=C(C(=O)C3=O)[C@@H](C)CO1`, the inhibition result in data set [1] is “Active”.

On to `NC(=O)c1nnc2c3ccccc3c(Oc3cccc(F)c3)nn12`, for which the inhibition entry in [1] was “Active”.

As to `NC(=O)c1nnc2c3ccccc3c(Oc3ccc(Cl)cc3Cl)nn12`, in [3], the Activity entry is “Toxic”. The inhibition entry in [1] is “Active”. For the same compound, in data set [6], the inhibition entry is “Dose-dependent effect”.

Turning to `NC(=O)c1nnc2c3ccccc3c(Oc3ccc(F)cc3)nn12`, the inhibition entry in [1] is “Active”.

Usually inhibition in vivo stands for the relative decrease from the control value, in per cent.
